Columns and labels:
[1] = Inhibition of tyrosine kinase activity in ER 22 membrane fraction by competition with the RRSrc peptide using [32P]-gamma ATP as radioligand; type: cell membranes
Procedure, shortened: (§1)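 Enzyme source was membrane fractions of ER 22 cells (CCL 39 cells transfected with EGF receptor). Inhibitors were added at various concentrations and phosphorylation of the peptide was measured.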

[2] = target: Epidermal growth factor receptor (Homo sapiens) (UniProt P00533); conditions: ER22; 20 uM
[3] = Inhibition of ER22 EGF-receptor expressing cell membrane tyrosine kinase activity; procedure, shortened: as §1
[4] = Inhibition of ER22 EGF-receptor expressing cell membrane tyrosine kinase activity at 100 uM
[5] = target: Epidermal growth factor receptor (Homo sapiens) (UniProt P00533); conditions: ER22; 10 uM

Epidermal growth factor receptor (Homo sapiens), sequence (P00533 whole entry): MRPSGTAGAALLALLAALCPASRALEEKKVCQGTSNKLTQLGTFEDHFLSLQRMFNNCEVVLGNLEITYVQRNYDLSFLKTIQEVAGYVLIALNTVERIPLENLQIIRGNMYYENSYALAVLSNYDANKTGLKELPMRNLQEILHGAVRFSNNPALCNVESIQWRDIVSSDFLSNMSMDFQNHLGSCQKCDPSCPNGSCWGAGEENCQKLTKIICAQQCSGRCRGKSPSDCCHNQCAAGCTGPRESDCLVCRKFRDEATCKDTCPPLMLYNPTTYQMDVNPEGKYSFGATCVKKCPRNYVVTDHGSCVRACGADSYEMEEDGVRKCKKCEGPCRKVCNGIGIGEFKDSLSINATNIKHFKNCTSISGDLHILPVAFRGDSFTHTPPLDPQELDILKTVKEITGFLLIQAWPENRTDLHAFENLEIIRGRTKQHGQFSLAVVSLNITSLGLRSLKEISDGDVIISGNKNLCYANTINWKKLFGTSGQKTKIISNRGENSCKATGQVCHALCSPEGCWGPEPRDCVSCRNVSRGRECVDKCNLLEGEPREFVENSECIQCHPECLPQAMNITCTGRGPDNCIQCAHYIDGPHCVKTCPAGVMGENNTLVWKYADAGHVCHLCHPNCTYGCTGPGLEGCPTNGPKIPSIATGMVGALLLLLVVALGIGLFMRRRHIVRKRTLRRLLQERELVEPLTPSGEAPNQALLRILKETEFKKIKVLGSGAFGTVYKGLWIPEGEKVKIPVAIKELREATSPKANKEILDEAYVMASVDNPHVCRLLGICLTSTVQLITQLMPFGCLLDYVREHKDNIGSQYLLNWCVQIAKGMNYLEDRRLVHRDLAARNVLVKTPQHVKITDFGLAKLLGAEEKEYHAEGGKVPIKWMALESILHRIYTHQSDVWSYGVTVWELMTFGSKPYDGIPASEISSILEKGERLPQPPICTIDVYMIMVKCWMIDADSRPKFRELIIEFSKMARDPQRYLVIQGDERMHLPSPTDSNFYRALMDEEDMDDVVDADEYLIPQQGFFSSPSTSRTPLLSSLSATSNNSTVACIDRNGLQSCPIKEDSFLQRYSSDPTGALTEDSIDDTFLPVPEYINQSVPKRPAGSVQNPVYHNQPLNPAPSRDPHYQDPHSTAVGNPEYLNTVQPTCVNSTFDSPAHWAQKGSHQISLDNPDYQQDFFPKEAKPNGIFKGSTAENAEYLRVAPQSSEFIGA

Row | Compound | IC50 [1] [µM] | other results
1 | COC(=O)c1cc(/N=C/c2ccccc2O)ccc1O | > 100 | –
2 | COC(=O)c1ccc(NCc2cc(O)ccc2O)cc1O | 0.2 | –
3 | COC(=O)c1cc(/N=C/c2cccc(O)c2)ccc1O | > 100 | inhibition [2]: 20%
4 | COC(=O)c1ccc(/N=C/c2cc(O)ccc2O)cc1O | > 10 | –
5 | O=C(O)c1cccc(NCc2cc(O)ccc2O)c1 | 2.4 | –
6 | COC(=O)c1cc(NCc2cc(O)ccc2O)ccc1O | 0.6 | –
7 | COC(=O)c1cc(/N=C/c2cc(O)ccc2O)ccc1OC | > 100 | –
8 | COC(=O)c1cc(NCc2ccccc2O)ccc1O | 45 | –
9 | COC(=O)c1cc(NCc2ccc(O)cc2)ccc1O | – | IC50 [3]: > 10 µM
10 | COC(=O)c1cc(NCc2cc(OC)ccc2OC)ccc1O | > 100 | inhibition [2]: 18%
11 | COC(=O)c1cc(/N=C/c2cc(O)ccc2O)ccc1O | 100 | –
12 | O=C(O)c1cc(NCc2ccccc2O)ccc1O | 25 | –
13 | COC(=O)c1cc(NCc2cccc(O)c2)ccc1O | – | inhibition [4]: 37%
14 | O=C(O)c1cc(/N=C/c2cc(O)ccc2O)ccc1O | 5 | –
15 | COC(=O)c1cc(/N=C/c2ccc(O)cc2O)ccc1O | > 100 | inhibition [2]: 65%
16 | COC(=O)c1cc(/N=C/c2ccc(O)cc2)ccc1O | > 10 | –
17 | COC(=O)c1cc(/N=C/c2cc(OC)ccc2OC)ccc1O | > 10 | inhibition [5]: 14%
18 | COC(=O)c1cc(/N=C/c2ccc(O)c(O)c2)ccc1O | 10 | inhibition [2]: 37%
19 | O=C(O)c1cccc(/N=C/c2cc(O)ccc2O)c1 | > 10 | –
20 | O=C(O)c1cc(/N=C/c2ccccc2O)ccc1O | > 100 | –
21 | COC(=O)c1cccc(NCc2cc(O)ccc2O)c1 | 1.6 | –
22 | COC(=O)c1cc(NCc2cc(O)ccc2O)ccc1OC | 5 | –

Reference: ChEMBL document CHEMBL1127084, “Synthesis and structure-activity studies of a series of [(hydroxybenzyl)amino]salicylates as inhibitors of EGF receptor-associated tyrosine kinase activity” (J Med Chem, 1993)
